Results from ChEMBL document CHEMBL3853307, “Anti-inflammatory Effect of Methyl Gallate on Experimental Arthritis: Inhibition of Neutrophil Recruitment, Production of Inflammatory Mediators, and Activation of Macrophages” (J Nat Prod, 2016).
Active and inactive are the calls of the source. The calls are words filed in the database; no cut-off is given here.

Test system: Neutrophil
Assay: Antiinflammatory activity in C57BL/6 mouse neutrophils assessed as inhibition of neutrophil adhesion to TNFalpha-primed mouse tEnd.1 cells at 0.1 uM preincubated for 1 hr with neutrophils followed by tEND.1 cells addition measured after 1 hr by Giemsa staining-based light microscopic method
Format: functional, cell-based
Method in brief: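 tEnd.1 endothelioma cells (10^4/well, 24 h) primed with mouse TNF-α (10 ng/mL) for 4 h. Bone marrow neutrophils preincubated 1 h with compound (0.1 μM) or fucoidan (25 μg/mL), then added at 50 per tEnd.1 cell for 1 h at 37 °C with shaking. After washing and Giemsa staining, adhesion index = fraction of tEnd.1 with bound neutrophils × neutrophils per tEnd.1 × 100.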

Structure (SMILES): COC(=O)c1cc(O)c(O)c(O)c1 [GALLIC ACID METHYL ESTER]
- inhibition: Active
